From ChEMBL document CHEMBL2424614, “A novel p-terphenyl derivative inducing cell-cycle arrest and apoptosis in MDA-MB-435 cells through topoisomerase inhibition” (Eur J Med Chem, 2013)
Calls of active or inactive are those of the source. The rule behind the calls is not given here.

What was measured:
[1] = biological target: DNA topoisomerase 2-alpha (Homo sapiens) (UniProt P11388); experiment: Inhibition of recombinant human DNA topoisomerase 2-alpha assessed as supression of kDNA decatenation at 100 uM after 30 mins by agarose gel electrophoresis
Chain of DNA topoisomerase 2-alpha (Homo sapiens) (P11388 whole entry): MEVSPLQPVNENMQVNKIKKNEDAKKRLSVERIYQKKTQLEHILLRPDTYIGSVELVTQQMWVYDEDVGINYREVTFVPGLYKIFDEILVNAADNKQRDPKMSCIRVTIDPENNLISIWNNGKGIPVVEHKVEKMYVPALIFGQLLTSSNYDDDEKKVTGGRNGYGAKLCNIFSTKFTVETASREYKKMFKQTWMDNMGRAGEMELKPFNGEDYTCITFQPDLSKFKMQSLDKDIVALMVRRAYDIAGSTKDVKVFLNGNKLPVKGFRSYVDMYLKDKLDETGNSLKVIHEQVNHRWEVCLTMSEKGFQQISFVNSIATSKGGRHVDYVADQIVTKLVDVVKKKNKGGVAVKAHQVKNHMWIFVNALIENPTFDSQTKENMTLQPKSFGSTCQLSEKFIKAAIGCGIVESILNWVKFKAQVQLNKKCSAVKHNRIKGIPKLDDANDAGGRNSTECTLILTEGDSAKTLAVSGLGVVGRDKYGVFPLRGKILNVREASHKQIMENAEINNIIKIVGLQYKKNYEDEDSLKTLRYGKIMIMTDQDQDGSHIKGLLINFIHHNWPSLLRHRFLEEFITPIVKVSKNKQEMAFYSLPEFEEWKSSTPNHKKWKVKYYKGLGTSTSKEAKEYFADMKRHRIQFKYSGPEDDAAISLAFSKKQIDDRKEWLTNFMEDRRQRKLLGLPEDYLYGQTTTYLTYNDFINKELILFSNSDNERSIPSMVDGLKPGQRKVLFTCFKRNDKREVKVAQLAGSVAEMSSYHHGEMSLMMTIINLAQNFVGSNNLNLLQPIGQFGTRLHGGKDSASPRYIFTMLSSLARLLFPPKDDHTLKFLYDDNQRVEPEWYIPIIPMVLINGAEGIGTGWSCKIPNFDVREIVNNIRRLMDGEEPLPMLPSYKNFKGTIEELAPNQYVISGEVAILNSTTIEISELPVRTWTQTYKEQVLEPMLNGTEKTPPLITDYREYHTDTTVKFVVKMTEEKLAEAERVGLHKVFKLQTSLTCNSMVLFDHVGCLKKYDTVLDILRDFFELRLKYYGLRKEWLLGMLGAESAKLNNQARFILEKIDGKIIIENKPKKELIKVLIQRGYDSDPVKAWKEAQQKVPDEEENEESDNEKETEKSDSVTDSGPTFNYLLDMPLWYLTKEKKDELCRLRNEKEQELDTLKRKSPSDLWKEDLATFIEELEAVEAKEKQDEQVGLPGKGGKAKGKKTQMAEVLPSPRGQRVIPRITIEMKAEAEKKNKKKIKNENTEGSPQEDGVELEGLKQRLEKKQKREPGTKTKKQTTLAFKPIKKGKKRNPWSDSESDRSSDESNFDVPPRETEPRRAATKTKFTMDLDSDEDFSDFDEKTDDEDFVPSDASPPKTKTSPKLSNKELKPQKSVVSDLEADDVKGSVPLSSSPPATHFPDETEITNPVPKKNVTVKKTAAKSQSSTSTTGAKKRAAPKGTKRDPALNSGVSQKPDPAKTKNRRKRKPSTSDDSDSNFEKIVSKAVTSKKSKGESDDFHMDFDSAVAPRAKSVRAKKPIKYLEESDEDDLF
Method in brief: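 ATP-dependent decatenation assay: 0.20 µg kDNA with 2 units Topo IIα at 37 °C for 30 min, 20 µL. Buffer: 50 mM Tris pH 8.0, KCl, 10 mM MgCl₂, 0.5 mM ATP, 0.5 mM DTT, 30 µg/mL BSA. Stopped with 10% SDS. Agarose gel scored for kDNA versus released minicircles.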

[2] = biological target: DNA topoisomerase 2-alpha (Homo sapiens) (UniProt P11388); experiment: Inhibition of recombinant human DNA topoisomerase 2-alpha-mediated relaxation of supercoiled pBR322 DNA at 100 uM after 30 mins by Agarose gel electrophoresis
Method in brief: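 Relaxation assay with 0.5 µg supercoiled pBR322 and 1 unit recombinant human Topo IIα, 20 µL. Incubated 30 min at 30 °C; stopped with 7 mM EDTA. 1% agarose gel, 5 V/cm, 2 h, TAE; ethidium bromide stain, UV. DMSO stocks. At least duplicate.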

Bos taurus = species on record: Bos taurus; experiment: Inhibition of calf thymus DNA topoisomerase 1-mediated relaxation of supercoiled pBR322 DNA at 100 uM after 30 mins by Agarose gel electrophoresis
Method in brief: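 Relaxation assay with 0.5 µg supercoiled pBR322 and 1 unit calf thymus Topo I, 20 µL. Buffer: 10 mM Tris–HCl pH 7.9, 150 mM NaCl, 0.1% BSA, 1 mM spermidine, 5% glycerol. Incubated 37 °C for 30 min; stopped with sarcosyl stop solution. 1% agarose gel, 5 V/cm, 2 h, TAE; ethidium bromide stain (0.5 µg/mL), UV. DMSO stocks. At least duplicate.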

Calf thymus DNA [3] = experiment: Induction of DNA intercalation activity of calf thymus DNA topoisomerase 1 assessed as unwinding of pBR322 DNA at 10 ug/ml after 30 mins by Agarose gel electrophoresis; format: nucleic-acid assay; details: Bos taurus
Method in brief: (§1)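 Relaxed pBR322 made by treating supercoiled plasmid with excess Topo I (10 units), then proteinase K digestion at 37 °C, phenol-chloroform extraction and ethanol precipitation. Relaxed DNA incubated with compound at 37 °C for 30 min; stopped with gel loading buffer. Run on 1% agarose, TAE, 5 V/cm for 2 h; stained with ethidium bromide 0.5 µg/mL, viewed under UV.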

MDA-MB-435 [4] = experiment: Induction of DNA damage in human MDA-MB-435 cells assessed as phosphorylation of p53 at Ser15 at 10 uM after 12 hrs by Western blotting analysis; format: functional, cell-based
Method in brief: (§2)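 Treated MDA-MB-435 cells lysed in ice-cold Tris-HCl pH 7.4 buffer with Triton, phosphatase and protease inhibitors. Lysates clarified, boiled in SDS loading buffer, run on 8-12% SDS-PAGE and blotted. Membranes blocked in 5% skim milk, probed with primary antibodies, then peroxidase secondaries with ECL detection. β-actin as loading control.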

MDA-MB-435 [5] = experiment: Induction of DNA damage in human MDA-MB-435 cells assessed as phosphorylation of H2AX at Ser139 at 10 uM after 12 hrs by Western blotting analysis; format: functional, cell-based; method in brief: as §2
MDA-MB-435 [6] = experiment: Induction of DNA damage in human MDA-MB-435 cells assessed as phosphorylation of ATM at Ser1981 at 10 uM after 12 hrs by Western blotting analysis; format: functional, cell-based; method in brief: as §2
MDA-MB-435 [7] = experiment: Cytotoxicity against human MDA-MB-435 cells assessed as growth inhibition after 72 hrs by MTT assay; format: functional, cell-based
Method in brief: (§3)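 MTT assay: cells treated in triplicate with a range of concentrations for 72 h at 37 °C, 5% CO2. Medium replaced, MTT (5 mg/mL) added for 4 h, then SDS/isobutanol/HCl solubiliser overnight. Absorbance read at 590 nm. Inhibition calculated against control and blank wells; IC50 is concentration giving 50% growth inhibition; three independent experiments.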

LNCaP = experiment: Cytotoxicity against human LNCAP cells assessed as growth inhibition after 72 hrs by MTT assay; format: functional, cell-based; method in brief: as §3
A549 = experiment: Cytotoxicity against human A549 cells assessed as growth inhibition after 72 hrs by MTT assay; format: functional, cell-based; method in brief: as §3
MDA-MB-435 [8] = experiment: Cytotoxicity against human MDA-MB-435 cells assessed as growth inhibition at 100 uM after 72 hrs by MTT assay
Calf thymus DNA [9] = experiment: Induction of DNA intercalation activity of calf thymus DNA topoisomerase 1 assessed as unwinding of pBR322 DNA at 2 ug/ml after 30 mins by Agarose gel electrophoresis; format: nucleic-acid assay; details: Bos taurus; method in brief: as §1
Calf thymus DNA [10] = experiment: Induction of DNA intercalation activity of calf thymus DNA topoisomerase 1 assessed as unwinding of pBR322 DNA at 100 uM after 30 mins by Agarose gel electrophoresis; format: nucleic-acid assay; details: Bos taurus; method in brief: as §1

| Structure (SMILES) | inhibition [1] | inhibition [2] | inhibition (Bos taurus) | also measured |
| --- | --- | --- | --- | --- |
| COc1ccc(-c2ccc(-c3ccc(O)cc3)cc2)cc1OC | inactive | inactive | inactive | – |
| CC[N+](C)(CC)CCC[n+]1c(-c2ccccc2)c2cc(N)ccc2c2ccc(N)cc21 | – | – | – | Activity (Calf thymus DNA [3]): Active |
| COc1cc([C@@H]2c3cc4c(cc3[C@@H](O[C@@H]3O[C@@H]5CO[C@@H](C)O[C@H]5[C@H](O)[C@H]3O)[C@H]3COC(=O)[C@H]23)OCO4)cc(OC)c1O | – | – | – | Activity (MDA-MB-435 [4]): Active; Activity (MDA-MB-435 [5]): Active; Activity (MDA-MB-435 [6]): Active |
| Oc1ccc(-c2ccc(-c3ccc(O)c(O)c3)c(O)c2)cc1 | Active | – | inactive | growth inhibition (GI) (MDA-MB-435 [7]): Active; growth inhibition (GI) (LNCaP): Active; growth inhibition (GI) (A549): Active |
| Oc1ccc(-c2cc(O)c(-c3ccc(O)c(O)c3)c(O)c2)cc1 | Active | – | Active | growth inhibition (GI) (MDA-MB-435 [7]): Active; growth inhibition (GI) (LNCaP): Active; growth inhibition (GI) (A549): Active |
| COc1ccc(-c2ccc(-c3ccc(OC)c(OC)c3)c(OC)c2)cc1 | inactive | inactive | inactive | Activity (MDA-MB-435 [8]): inactive |
| COc1ccc(-c2cc(OC)c(-c3ccc(OC)c(OC)c3)c(OC)c2)cc1 | inactive | inactive | inactive | Activity (MDA-MB-435 [8]): inactive |
| Oc1ccc(-c2ccc(-c3ccc(O)c(O)c3)c(O)c2O)cc1 | Active | – | inactive | growth inhibition (GI) (MDA-MB-435 [7]): Active; growth inhibition (GI) (LNCaP): Active; growth inhibition (GI) (A549): Active |
| CC[n+]1c(-c2ccccc2)c2cc(N)ccc2c2ccc(N)cc21 | – | – | – | Activity (Calf thymus DNA [9]): Active |
| CC[C@@]1(O)C(=O)OCc2c1cc1n(c2=O)Cc2cc3c(O)cccc3nc2-1 | – | – | Active | Activity (Calf thymus DNA [10]): inactive |
| COc1ccc(-c2ccc(-c3ccc(O)cc3)c(OC)c2OC)cc1OC | inactive | inactive | inactive | – |
